Calls of active or inactive are those of the source. The rule behind the calls is not given here.
How the values were obtained:
[1] = Cytotoxicity against human Lunet cells expressing ET subgenomic replicon after 4 days by Celltitre-Glo assay; type: cell-based
Procedure, shortened: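 ET-Lunet replicon cells, 3000 cells/well, incubated 4 days with serially diluted compound; proliferation/viability by CellTiter-Glo luminescence; CC50 = concentration giving 50% inhibition, curve-fitted.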

[2] = test system: Hepatitis C virus; assay: Antiviral activity against HCV genotype 1b infected in human ET-Lunet cells assessed as inhibition of HCV RNA replication after 4 days by firefly luciferase reporter gene assay; type: functional, organism-based, Hepacivirus hominis; settings: 96 h
Procedure, shortened: (§1)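 ET-Lunet cells carrying genotype 1b replicon seeded at 3000 cells/well, exposed 4 days to serially diluted compound; HCV RNA replication read as firefly luciferase luminescence (Bright-Glo). EC50 taken as concentration giving 50% inhibition, from curve fitting.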

[3] = biological target: RNA-directed RNA polymerase (Hepacivirus hominis, UniProt O39930, S282T); assay: Inhibition of HCV genotype 1b recombinant NS5B RNA dependent RNA polymerase S282T mutant using IRES RNA as substrate after 30 mins by radioactive assay in presence of [alpha32p]UTP; design: species or system Hepatitis C virus subtype 1b
[4] = Inhibition of HCV genotype 1b wild type recombinant NS5B RNA dependent RNA polymerase using IRES RNA as substrate after 30 mins by radioactive assay in presence of [alpha32p]UTP; design: species or system Hepatitis C virus subtype 1b
Procedure, shortened: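 Recombinant genotype 1b NS5B (wild-type or S282T), 40 ng/μL, with 20 ng/μL genotype 1b (−) IRES RNA template. Mix holds 5 μM each of the four natural ribonucleotides plus [α-³²P]UTP, RNase inhibitor 1 unit/μL, 5 mM MgCl₂ and 2 mM DTT in 50 mM Hepes pH 7.5. Incubated at 27 °C for 30 min, then stopped with EDTA/NaCl/citrate. Radioactive RNA product quantified and IC50 fitted.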

[5] = test system: Hepatitis C virus; assay: Antiviral activity against HCV genotype 1b infected in human ET-Lunet cells assessed as inhibition of HCV RNA replication up to 100 uM after 4 days by firefly luciferase reporter gene assay; type: functional, organism-based; settings: Hepacivirus hominis; procedure, shortened: as §1

Chain of RNA-directed RNA polymerase (O39930 entry or part of it S282T): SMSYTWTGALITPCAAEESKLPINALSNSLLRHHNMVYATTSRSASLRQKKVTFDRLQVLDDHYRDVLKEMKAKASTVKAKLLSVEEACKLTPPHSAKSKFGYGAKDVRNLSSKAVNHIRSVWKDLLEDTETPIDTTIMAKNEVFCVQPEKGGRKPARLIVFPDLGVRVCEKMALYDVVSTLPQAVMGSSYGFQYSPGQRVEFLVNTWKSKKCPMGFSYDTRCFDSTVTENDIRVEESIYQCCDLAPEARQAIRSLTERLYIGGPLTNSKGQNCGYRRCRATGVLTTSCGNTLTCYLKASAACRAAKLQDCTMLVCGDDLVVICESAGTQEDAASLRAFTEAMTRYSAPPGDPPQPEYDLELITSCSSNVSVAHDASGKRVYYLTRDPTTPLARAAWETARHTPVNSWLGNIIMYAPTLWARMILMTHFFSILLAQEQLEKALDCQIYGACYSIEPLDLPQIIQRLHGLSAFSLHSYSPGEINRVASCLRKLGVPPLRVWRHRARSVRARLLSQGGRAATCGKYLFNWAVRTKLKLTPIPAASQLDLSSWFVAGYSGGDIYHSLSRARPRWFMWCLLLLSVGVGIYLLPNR

SMILES	CC50 at 96 h [1] [µM]	EC50 [2] [µM]	IC50 [3] [µM]	IC50 [4] [µM]	inhibition [5]
COc1nc(N)nc2c1ncn2[C@@H]1O[C@H](CO[P@](=O)(N[C@@H](C)C(=O)OCC(C)C)Oc2ccccc2)[C@@H](O)[C@]12CCO2	> 20	4.42			
Nc1ccn([C@@H]2O[C@H](CO)[C@@H](O)[C@@]23CCO3)c(=O)n1	> 100	> 100			
O=c1ccn([C@@H]2O[C@H](CO)[C@@H](O)[C@]23CCO3)c(=O)[nH]1	> 100	> 100			
Nc1nc2c(ncn2[C@@H]2O[C@H](COP(=O)(O)OP(=O)(O)OP(=O)(O)O)[C@@H](O)[C@]23CCO3)c(=O)[nH]1			10.4	9.5	
Nc1nc2c(ncn2[C@@H]2O[C@H](CO)[C@@H](O)[C@]23CCO3)c(=O)[nH]1					inactive
COc1nc(N)nc2c1ncn2[C@@H]1O[C@H](CO[P@@](=O)(N[C@@H](C)C(=O)OC2CCCC2)Oc2ccccc2)[C@@H](O)[C@]12CCO2	> 20	0.45			
O=c1ccn([C@@H]2O[C@H](CO)[C@@H](O)[C@@]23CCO3)c(=O)[nH]1	> 100	> 100			
O=c1ccn([C@@H]2O[C@H](COP(=O)(O)OP(=O)(O)OP(=O)(O)O)[C@@H](O)[C@@]23CCCO3)c(=O)[nH]1				> 100	
COC(=O)[C@H](C)NP(=O)(OC[C@H]1O[C@@H](n2ccc(=O)[nH]c2=O)[C@]2(CCCO2)[C@@H]1O)Oc1ccccc1 (mixture of isomers)	> 100	20.6			
C[C@@]1(F)[C@H](O)[C@@H](CO)O[C@H]1n1ccc(N)nc1=O			56.7	8.41	
Nc1ccn([C@@H]2O[C@H](CO)[C@@H](O)[C@]23CCO3)c(=O)n1	> 100	56.6			
COc1nc(N)nc2c1ncn2[C@@H]1O[C@H](CO[P@@](=O)(N[C@@H](C)C(=O)OCc2ccccc2)Oc2ccccc2)[C@@H](O)[C@]12CCO2	> 20	8.65			
COc1nc(N)nc2c1ncn2[C@@H]1O[C@H](CO[P@](=O)(N[C@@H](C)C(=O)OCc2ccccc2)Oc2ccccc2)[C@@H](O)[C@]12CCO2	> 20	11.7			
COc1nc(N)nc2c1ncn2[C@@H]1O[C@H](COP(=O)(N[C@@H](C)C(=O)OCC(C)(C)C)Oc2cccc3ccccc23)[C@@H](O)[C@]12CCO2 (mixture of isomers)	> 20	0.31			
CCCCOC(=O)[C@H](C)N[P@@](=O)(OC[C@H]1O[C@@H](n2cnc3c(OC)nc(N)nc32)[C@@]2(CCO2)[C@@H]1O)Oc1ccccc1	> 20	3.1			
COC(=O)[C@H](C)NP(=O)(OC[C@H]1O[C@@H](n2ccc(=O)[nH]c2=O)[C@@]2(CCO2)[C@@H]1O)Oc1ccccc1 (mixture of isomers)	> 100	16.7			
COc1nc(N)nc2c1ncn2[C@@H]1O[C@H](CO[P@](=O)(N[C@@H](C)C(=O)OC(C)C)Oc2ccccc2)[C@@H](O)[C@]12CCO2	> 20	4.52			
CCOC(=O)[C@H](C)N[P@](=O)(OC[C@H]1O[C@@H](n2cnc3c(OC)nc(N)nc32)[C@@]2(CCO2)[C@@H]1O)Oc1ccccc1	> 20	0.86			
COc1nc(N)nc2c1ncn2[C@@H]1O[C@H](CO[P@@](=O)(N[C@@H](C)C(=O)OC(C)C)Oc2ccccc2)[C@@H](O)[C@]12CCO2	> 20	0.0045			
O=c1ccn([C@@H]2O[C@H](CO)[C@@H](O)[C@]23CCCO3)c(=O)[nH]1	> 100	> 100			

SMILES	CC50 at 96 h [1] [µM]	EC50 [2] [µM]	IC50 [3] [µM]	IC50 [4] [µM]	inhibition [5]
Nc1ccn([C@@H]2O[C@H](CO)[C@@H](O)[C@@]23CCCO3)c(=O)n1	> 100	> 100			
COc1nc(N)nc2c1ncn2[C@@H]1O[C@H](CO[P@](=O)(N[C@@H](C)C(=O)OC2CCCC2)Oc2ccccc2)[C@@H](O)[C@]12CCO2	> 20	0.67			
COc1nc(N)nc2c1ncn2[C@@H]1O[C@H](CO[P@@](=O)(N[C@@H](C)C(=O)OCC(C)C)Oc2ccccc2)[C@@H](O)[C@]12CCO2	> 20	0.57			
Nc1ccn([C@@H]2O[C@H](COP(=O)(O)OP(=O)(O)OP(=O)(O)O)[C@@H](O)[C@@]23CCO3)c(=O)n1				> 100	
COc1nc(N)nc2c1ncn2[C@@H]1O[C@H](CO)[C@@H](O)[C@]12CCO2					inactive
Nc1ccn([C@@H]2O[C@H](COP(=O)(O)OP(=O)(O)OP(=O)(O)O)[C@@H](O)[C@]23CCO3)c(=O)n1			> 100	8.48	
COc1nc(N)nc2c1ncn2[C@@H]1O[C@H](CO[P@@](=O)(N[C@@H](C)C(=O)OCC(C)(C)C)Oc2ccccc2)[C@@H](O)[C@]12CCO2	> 20	1.02			
Nc1ccn([C@@H]2O[C@H](COP(=O)(O)OP(=O)(O)OP(=O)(O)O)[C@@H](O)[C@@]23CCCO3)c(=O)n1				> 100	
Nc1ccn([C@@H]2O[C@H](CO)[C@@H](O)[C@]23CCCO3)c(=O)n1	> 100	> 100			
CC(C)OC(=O)[C@H](C)NP(=O)(OC[C@H]1O[C@@H](n2ccc(N)nc2=O)[C@@]2(CCO2)[C@@H]1O)Oc1ccccc1 (stereo partly drawn)	> 100	16.7			
CCCCOC(=O)[C@H](C)N[P@](=O)(OC[C@H]1O[C@@H](n2cnc3c(OC)nc(N)nc32)[C@@]2(CCO2)[C@@H]1O)Oc1ccccc1	> 20	0.27			
COC(=O)[C@H](C)NP(=O)(OC[C@H]1O[C@@H](n2ccc(=O)[nH]c2=O)[C@@]2(CCCO2)[C@@H]1O)Oc1ccccc1 (mixture of isomers)	> 100	28.3			
COc1nc(N)nc2c1ncn2[C@@H]1O[C@H](CO[P@](=O)(N[C@@H](C)C(=O)OCC(C)(C)C)Oc2ccccc2)[C@@H](O)[C@]12CCO2	> 20	9.31			
O=c1ccn([C@@H]2O[C@H](CO)[C@@H](O)[C@@]23CCCO3)c(=O)[nH]1	> 100	14.9			
Nc1ccn([C@@H]2O[C@H](COP(=O)(O)OP(=O)(O)OP(=O)(O)O)[C@@H](O)[C@]23CCCO3)c(=O)n1			> 100	45.3	
COC(=O)[C@H](C)NP(=O)(OC[C@H]1O[C@@H](n2ccc(=O)[nH]c2=O)[C@]2(CCO2)[C@@H]1O)Oc1ccccc1 (mixture of isomers)	> 100	28.5			
COC(=O)[C@H](C)NP(=O)(OC[C@H]1O[C@@H](n2cnc3c(OC)nc(N)nc32)[C@@]2(CCO2)[C@@H]1O)Oc1ccccc1 (mixture of isomers)	> 20	7.16			
COc1nc(N)nc2c1ncn2[C@@H]1O[C@H](COP(=O)(O)OP(=O)(O)OP(=O)(O)O)[C@@H](O)[C@@]1(C)F			5.31	4.2	
O=c1ccn([C@@H]2O[C@H](COP(=O)(O)OP(=O)(O)OP(=O)(O)O)[C@@H](O)[C@]23CCO3)c(=O)[nH]1			> 100	39.4	
